Published values gathered from unrelated publications.

| SMILES | target | assay | conditions | Kd [nM] |
| --- | --- | --- | --- | --- |
| CC(C)C[C@H](NC(=O)[C@H](C)NC(=O)[C@@H](NC(=O)[C@H](CCCCN)NC(=O)[C@H](CC(=O)O)NC(=O)[C@H](Cc1ccc(OP(=O)(O)O)cc1)NC(=O)[C@H](C)NC(=O)[C@H](CC(N)=O)NC(=O)[C@@H]1CCCN1C(=O)[C@@H](NC(=O)[C@H](CCCNC(=N)N)NC(=O)[C@H](CCCCN)NC(=O)CCCCCNC(=O)CCCC[C@@H]1SC[C@@H]2NC(=O)N[C@@H]21)C(C)C)[C@@H](C)O)C(=O)N[C@@H](C)C(=O)N[C@@H](CC(C)C)C(=O)N[C@@H](CCC(=O)O)C(=O)O | Tyrosine-protein kinase ABL1, SH2 (ABL1, Homo sapiens, UniProt P00519) | binding, ITC |  | 85500 |
| CCCN1CCN(c2ccc(-c3cncc(Cl)c3N3CCC4(CCNC4=O)CC3)cc2)CC1 | Nicotinamide phosphoribosyltransferase (NAMPT, Homo sapiens, UniProt P43490) | cell-free assay | lysate | 6420 |
| NS(=O)(=O)c1ccc(C(F)(F)F)cc1 | Carbonic anhydrase 2 (CA2, Homo sapiens, UniProt P00918) | binding, ITC |  | ~70 |
| Cc1ccc(NC(=O)c2ccc(CN3CCS(=N)(=O)CC3)cc2)cc1Nc1nccc(-c2cccnc2)n1 | Tyrosine-protein kinase ABL1, non-phosphorylated (ABL1, Homo sapiens, UniProt P00519) | binding, competition with immobilised ligand |  | 79 |
| CC#CC(=O)N1CC[C@@H](n2cc(-c3ccc(Oc4c(F)cccc4F)cc3)c3c(N)n[nH]c(=O)c32)C1 | Receptor tyrosine-protein kinase erbB-2 (ERBB2, Homo sapiens, UniProt P04626) | binding, competition with immobilised ligand |  | > 3000 |
| Cc1cc(Nc2cc3ncccc3c(N[C@@H]3C[C@H]4CC[C@@H](C3)N4CCC#N)n2)n[nH]1 | Mitogen-activated protein kinase kinase kinase 2 (MAP3K2, Homo sapiens, UniProt Q9Y2U5) | binding, competition with immobilised ligand |  | 19 |
| FC(F)(F)c1n[nH]cc1-c1nc2ccc3[nH]ncc3c2c2c1CCCC2 | Tyrosine-protein kinase ABL1, phosphorylated (ABL1, Homo sapiens, UniProt P00519) | binding, competition with immobilised ligand |  | 7200 |
| O=C1Nc2ccccc2C1=O | Parkinson disease protein 7 (PARK7, Homo sapiens, UniProt Q99497) | binding, SPR |  | 2000 |
| Cc1cc2nc3c(=O)[nH]c(=O)nc-3n(C[C@H](O)[C@H](O)[C@H](O)COP(=O)(O)OP(=O)(O)OC[C@H]3O[C@@H](n4cnc5c(N)ncnc54)[C@H](O)[C@@H]3O)c2cc1C | CPEB4 (Homo sapiens, UniProt Q17RY0) | binding | lysate | 5 |
| COc1cc2c(Oc3ccc4[nH]c(C)cc4c3F)ccnc2cc1OCC1(N)CC1 | AMP-activated protein kinase (AMPK) alpha-1/beta-1/gamma-1 (PRKAG1/PRKAA1/PRKAB1, Homo sapiens, UniProt P54619+Q13131+Q9Y478) | binding, SPR |  | 23500 |
| NS(=O)(=O)C(F)(F)F | Carbonic anhydrase 1 (CA1, Homo sapiens, UniProt P00915) | binding, ITC | pH 6 | 164 |
| Cc1cnc(-c2ccc(-c3ccc(NC(=O)Nc4c(F)cc(F)cc4F)cc3F)c3c2C(=O)NC3)[nH]1 | Tyrosine-protein kinase ITK/TSK (ITK, Homo sapiens, UniProt Q08881) | binding, competition with immobilised ligand |  | 5.9 |
